test system: Aspergillus fumigatus; assay: Antimicrobial activity against Aspergillus fumigatus RCMB 002008 at 1 mg/ml by agar diffusion technique; format: functional; details: read-out: DIZ
Method in brief: (§1)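 Agar well diffusion. Test compounds and reference standard drugs were diluted to 5.0, 2.5 and 1.0 mg/mL and applied to 0.6 cm wells. Inhibition zone beyond the control was scored as 0 (no inhibition), + (0.1–0.5 cm), ++ (0.6–1.0 cm) or +++ (1.0–1.5 cm).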

SMILES | zone of inhibition at 1000 µg/mL [mm]
Oc1ccccc1/C=N\n1c(SCCSc2nnc(-c3cccnc3)n2/N=C\c2ccccc2O)nnc1-c1cccnc1 | 0
OC1COc2ccccc2/C=N\n2c(nnc2-c2cccnc2)SCCCSc2nnc(-c3cccnc3)n2/N=C\c2ccccc2OC1 | 0

test system: Aspergillus fumigatus; assay: Antimicrobial activity against Aspergillus fumigatus RCMB 002008 at 2.5 mg/ml by agar diffusion technique; format: functional; details: read-out: DIZ; method in brief: as §1

SMILES | zone of inhibition at 2500 µg/mL [mm]
Oc1ccccc1/C=N\n1c(SCCSc2nnc(-c3cccnc3)n2/N=C\c2ccccc2O)nnc1-c1cccnc1 | 0
OC1COc2ccccc2/C=N\n2c(nnc2-c2cccnc2)SCCCSc2nnc(-c3cccnc3)n2/N=C\c2ccccc2OC1 | 0

test system: Aspergillus fumigatus; assay: Antimicrobial activity against Aspergillus fumigatus RCMB 002008 at 5 mg/ml by agar diffusion technique; format: functional; details: read-out: DIZ; method in brief: as §1

SMILES | zone of inhibition at 5000 µg/mL [mm]
Oc1ccccc1/C=N\n1c(SCCSc2nnc(-c3cccnc3)n2/N=C\c2ccccc2O)nnc1-c1cccnc1 | 0
OC1COc2ccccc2/C=N\n2c(nnc2-c2cccnc2)SCCCSc2nnc(-c3cccnc3)n2/N=C\c2ccccc2OC1 | 0

test system: Penicillium italicum; assay: Antimicrobial activity against Penicillium italicum RCMB 001018 at 1 mg/ml by agar diffusion technique; format: functional; details: read-out: DIZ; method in brief: as §1

SMILES | zone of inhibition at 1000 µg/mL [mm]
Oc1ccccc1/C=N\n1c(SCCSc2nnc(-c3cccnc3)n2/N=C\c2ccccc2O)nnc1-c1cccnc1 | 0
OC1COc2ccccc2/C=N\n2c(nnc2-c2cccnc2)SCCCSc2nnc(-c3cccnc3)n2/N=C\c2ccccc2OC1 | 0

test system: Penicillium italicum; assay: Antimicrobial activity against Penicillium italicum RCMB 001018 at 2.5 mg/ml by agar diffusion technique; format: functional; details: read-out: DIZ; method in brief: as §1

SMILES | zone of inhibition at 2500 µg/mL [mm]
Oc1ccccc1/C=N\n1c(SCCSc2nnc(-c3cccnc3)n2/N=C\c2ccccc2O)nnc1-c1cccnc1 | 0
OC1COc2ccccc2/C=N\n2c(nnc2-c2cccnc2)SCCCSc2nnc(-c3cccnc3)n2/N=C\c2ccccc2OC1 | 1

test system: Penicillium italicum; assay: Antimicrobial activity against Penicillium italicum RCMB 001018 at 5 mg/ml by agar diffusion technique; format: functional; details: read-out: DIZ; method in brief: as §1

SMILES | zone of inhibition at 5000 µg/mL [mm]
Oc1ccccc1/C=N\n1c(SCCSc2nnc(-c3cccnc3)n2/N=C\c2ccccc2O)nnc1-c1cccnc1 | 1
OC1COc2ccccc2/C=N\n2c(nnc2-c2cccnc2)SCCCSc2nnc(-c3cccnc3)n2/N=C\c2ccccc2OC1 | 1

test system: Syncephalastrum racemosum; assay: Antimicrobial activity against Syncephalastrum racemosum RCMB 016001 at 1 mg/ml by agar diffusion technique; format: functional; details: read-out: DIZ; method in brief: as §1

SMILES | zone of inhibition at 1000 µg/mL [mm]
Oc1ccccc1/C=N\n1c(SCCSc2nnc(-c3cccnc3)n2/N=C\c2ccccc2O)nnc1-c1cccnc1 | 0
OC1COc2ccccc2/C=N\n2c(nnc2-c2cccnc2)SCCCSc2nnc(-c3cccnc3)n2/N=C\c2ccccc2OC1 | 0

test system: Syncephalastrum racemosum; assay: Antimicrobial activity against Syncephalastrum racemosum RCMB 016001 at 2.5 mg/ml by agar diffusion technique; format: functional; details: read-out: DIZ; method in brief: as §1

SMILES | zone of inhibition at 2500 µg/mL [mm]
Oc1ccccc1/C=N\n1c(SCCSc2nnc(-c3cccnc3)n2/N=C\c2ccccc2O)nnc1-c1cccnc1 | 1
OC1COc2ccccc2/C=N\n2c(nnc2-c2cccnc2)SCCCSc2nnc(-c3cccnc3)n2/N=C\c2ccccc2OC1 | 1

test system: Syncephalastrum racemosum; assay: Antimicrobial activity against Syncephalastrum racemosum RCMB 016001 at 5 mg/ml by agar diffusion technique; format: functional; details: read-out: DIZ; method in brief: as §1

SMILES | zone of inhibition at 5000 µg/mL [mm]
Oc1ccccc1/C=N\n1c(SCCSc2nnc(-c3cccnc3)n2/N=C\c2ccccc2O)nnc1-c1cccnc1 | 1
OC1COc2ccccc2/C=N\n2c(nnc2-c2cccnc2)SCCCSc2nnc(-c3cccnc3)n2/N=C\c2ccccc2OC1 | 1

test system: Candida albicans; assay: Antimicrobial activity against Candida albicans RCMB 005003 at 1 mg/ml by agar diffusion technique; format: functional; details: read-out: DIZ; method in brief: as §1

SMILES | zone of inhibition at 1000 µg/mL [mm]
Oc1ccccc1/C=N\n1c(SCCSc2nnc(-c3cccnc3)n2/N=C\c2ccccc2O)nnc1-c1cccnc1 | 0
OC1COc2ccccc2/C=N\n2c(nnc2-c2cccnc2)SCCCSc2nnc(-c3cccnc3)n2/N=C\c2ccccc2OC1 | 0

test system: Candida albicans; assay: Antimicrobial activity against Candida albicans RCMB 005003 at 2.5 mg/ml by agar diffusion technique; format: functional; details: read-out: DIZ; method in brief: as §1

SMILES | zone of inhibition at 2500 µg/mL [mm]
Oc1ccccc1/C=N\n1c(SCCSc2nnc(-c3cccnc3)n2/N=C\c2ccccc2O)nnc1-c1cccnc1 | 0
OC1COc2ccccc2/C=N\n2c(nnc2-c2cccnc2)SCCCSc2nnc(-c3cccnc3)n2/N=C\c2ccccc2OC1 | 1

test system: Candida albicans; assay: Antimicrobial activity against Candida albicans RCMB 005003 at 5 mg/ml by agar diffusion technique; format: functional; details: read-out: DIZ; method in brief: as §1

SMILES | zone of inhibition at 5000 µg/mL [mm]
Oc1ccccc1/C=N\n1c(SCCSc2nnc(-c3cccnc3)n2/N=C\c2ccccc2O)nnc1-c1cccnc1 | 0
OC1COc2ccccc2/C=N\n2c(nnc2-c2cccnc2)SCCCSc2nnc(-c3cccnc3)n2/N=C\c2ccccc2OC1 | 1

test system: Staphylococcus aureus; assay: Antimicrobial activity against Staphylococcus aureus RCMB 106001 at 1 mg/ml by agar diffusion technique; format: functional; details: read-out: DIZ; method in brief: as §1

SMILES | zone of inhibition at 1000 µg/mL [mm]
Oc1ccccc1/C=N\n1c(SCCSc2nnc(-c3cccnc3)n2/N=C\c2ccccc2O)nnc1-c1cccnc1 | 0
OC1COc2ccccc2/C=N\n2c(nnc2-c2cccnc2)SCCCSc2nnc(-c3cccnc3)n2/N=C\c2ccccc2OC1 | 0

test system: Staphylococcus aureus; assay: Antimicrobial activity against Staphylococcus aureus RCMB 106001 at 2.5 mg/ml by agar diffusion technique; format: functional; details: read-out: DIZ; method in brief: as §1

SMILES | zone of inhibition at 2500 µg/mL [mm]
Oc1ccccc1/C=N\n1c(SCCSc2nnc(-c3cccnc3)n2/N=C\c2ccccc2O)nnc1-c1cccnc1 | 0
OC1COc2ccccc2/C=N\n2c(nnc2-c2cccnc2)SCCCSc2nnc(-c3cccnc3)n2/N=C\c2ccccc2OC1 | 0

test system: Staphylococcus aureus; assay: Antimicrobial activity against Staphylococcus aureus RCMB 106001 at 5 mg/ml by agar diffusion technique; format: functional; details: read-out: DIZ; method in brief: as §1

SMILES | zone of inhibition at 5000 µg/mL [mm]
Oc1ccccc1/C=N\n1c(SCCSc2nnc(-c3cccnc3)n2/N=C\c2ccccc2O)nnc1-c1cccnc1 | 0
OC1COc2ccccc2/C=N\n2c(nnc2-c2cccnc2)SCCCSc2nnc(-c3cccnc3)n2/N=C\c2ccccc2OC1 | 0

test system: Pseudomonas aeruginosa; assay: Antimicrobial activity against Pseudomonas aeruginosa RCMB 102002 at 1 mg/ml by agar diffusion technique; format: functional; details: read-out: DIZ; method in brief: as §1

SMILES | zone of inhibition at 1000 µg/mL [mm]
Oc1ccccc1/C=N\n1c(SCCSc2nnc(-c3cccnc3)n2/N=C\c2ccccc2O)nnc1-c1cccnc1 | 0
OC1COc2ccccc2/C=N\n2c(nnc2-c2cccnc2)SCCCSc2nnc(-c3cccnc3)n2/N=C\c2ccccc2OC1 | 0

test system: Pseudomonas aeruginosa; assay: Antimicrobial activity against Pseudomonas aeruginosa RCMB 102002 at 2.5 mg/ml by agar diffusion technique; format: functional; details: read-out: DIZ; method in brief: as §1

SMILES | zone of inhibition at 2500 µg/mL [mm]
Oc1ccccc1/C=N\n1c(SCCSc2nnc(-c3cccnc3)n2/N=C\c2ccccc2O)nnc1-c1cccnc1 | 0
OC1COc2ccccc2/C=N\n2c(nnc2-c2cccnc2)SCCCSc2nnc(-c3cccnc3)n2/N=C\c2ccccc2OC1 | 0

test system: Pseudomonas aeruginosa; assay: Antimicrobial activity against Pseudomonas aeruginosa RCMB 102002 at 5 mg/ml by agar diffusion technique; format: functional; details: read-out: DIZ; method in brief: as §1

SMILES | zone of inhibition at 5000 µg/mL [mm]
Oc1ccccc1/C=N\n1c(SCCSc2nnc(-c3cccnc3)n2/N=C\c2ccccc2O)nnc1-c1cccnc1 | 0
OC1COc2ccccc2/C=N\n2c(nnc2-c2cccnc2)SCCCSc2nnc(-c3cccnc3)n2/N=C\c2ccccc2OC1 | 0

test system: Bacillus subtilis; assay: Antimicrobial activity against Bacillus subtilis RCMB 101001 at 1 mg/ml by agar diffusion technique; format: functional; details: read-out: DIZ; method in brief: as §1

SMILES | zone of inhibition at 1000 µg/mL [mm]
Oc1ccccc1/C=N\n1c(SCCSc2nnc(-c3cccnc3)n2/N=C\c2ccccc2O)nnc1-c1cccnc1 | 0
OC1COc2ccccc2/C=N\n2c(nnc2-c2cccnc2)SCCCSc2nnc(-c3cccnc3)n2/N=C\c2ccccc2OC1 | 1

test system: Bacillus subtilis; assay: Antimicrobial activity against Bacillus subtilis RCMB 101001 at 2.5 mg/ml by agar diffusion technique; format: functional; details: read-out: DIZ; method in brief: as §1

SMILES | zone of inhibition at 2500 µg/mL [mm]
Oc1ccccc1/C=N\n1c(SCCSc2nnc(-c3cccnc3)n2/N=C\c2ccccc2O)nnc1-c1cccnc1 | 0
OC1COc2ccccc2/C=N\n2c(nnc2-c2cccnc2)SCCCSc2nnc(-c3cccnc3)n2/N=C\c2ccccc2OC1 | 1

test system: Bacillus subtilis; assay: Antimicrobial activity against Bacillus subtilis RCMB 101001 at 5 mg/ml by agar diffusion technique; format: functional; details: read-out: DIZ; method in brief: as §1

SMILES | zone of inhibition at 5000 µg/mL [mm]
Oc1ccccc1/C=N\n1c(SCCSc2nnc(-c3cccnc3)n2/N=C\c2ccccc2O)nnc1-c1cccnc1 | 1
OC1COc2ccccc2/C=N\n2c(nnc2-c2cccnc2)SCCCSc2nnc(-c3cccnc3)n2/N=C\c2ccccc2OC1 | 6

test system: Escherichia coli; assay: Antimicrobial activity against Escherichia coli RCMB 103001 at 1 mg/ml by agar diffusion technique; format: functional; details: read-out: DIZ; method in brief: as §1

SMILES | zone of inhibition at 1000 µg/mL [mm]
Oc1ccccc1/C=N\n1c(SCCSc2nnc(-c3cccnc3)n2/N=C\c2ccccc2O)nnc1-c1cccnc1 | 0
OC1COc2ccccc2/C=N\n2c(nnc2-c2cccnc2)SCCCSc2nnc(-c3cccnc3)n2/N=C\c2ccccc2OC1 | 0

test system: Escherichia coli; assay: Antimicrobial activity against Escherichia coli RCMB 103001 at 2.5 mg/ml by agar diffusion technique; format: functional; details: read-out: DIZ; method in brief: as §1

SMILES | zone of inhibition at 2500 µg/mL [mm]
Oc1ccccc1/C=N\n1c(SCCSc2nnc(-c3cccnc3)n2/N=C\c2ccccc2O)nnc1-c1cccnc1 | 0
OC1COc2ccccc2/C=N\n2c(nnc2-c2cccnc2)SCCCSc2nnc(-c3cccnc3)n2/N=C\c2ccccc2OC1 | 0

test system: Escherichia coli; assay: Antimicrobial activity against Escherichia coli RCMB 103001 at 5 mg/ml by agar diffusion technique; format: functional; details: read-out: DIZ; method in brief: as §1

SMILES | zone of inhibition at 5000 µg/mL [mm]
Oc1ccccc1/C=N\n1c(SCCSc2nnc(-c3cccnc3)n2/N=C\c2ccccc2O)nnc1-c1cccnc1 | 0
OC1COc2ccccc2/C=N\n2c(nnc2-c2cccnc2)SCCCSc2nnc(-c3cccnc3)n2/N=C\c2ccccc2OC1 | 0

— ChEMBL document CHEMBL1629465, “Efficient synthesis of novel 1,2,4-triazole fused acyclic and 21-28 membered macrocyclic and/or lariat macrocyclic oxaazathia crown compounds with potential antimicrobial activity” (2010)
